The text below walks through data of ChEMBL document CHEMBL1938288, “Discovery, synthesis, and pharmacological evaluation of spiropiperidine hydroxamic acid based derivatives as structurally novel histone deacetylase (HDAC) inhibitors” (J Med Chem, 2011).

Broadly, the bioavailability is the share of a dose that reaches the circulation, judged against a reference dose that is usually intravenous. Usually pIC50 stands for the negative decadic logarithm of the IC50, by convention in mol/L. A lower pIC50 goes with a high IC50. By IC50 is commonly meant the midpoint of a concentration-inhibition curve. Read a high IC50 as weaker potency. What is called AUC(0-inf) is the area under the concentration-time curve extrapolated to infinity. A lower AUC(0-inf) goes with low exposure. The Tmax is the time from dosing to the highest level.

A short description of series [1]: Plasma clearance in CD1 mouse at 5 mg/kg, iv and 15 mg/kg, po. The class given is ADME, organism-based. An outline of the steps: (§1)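 Single dose to male CD-1 mice, either iv at 5 mg/kg or oral at 15 mg/kg. Plasma pharmacokinetic parameters were calculated from these dosings.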
Series [2] concerns HCT-116. The series is described as follows: Cell cycle arrest in human HCT116 cells assessed as accumulation at G2M phase at 1 to 3 uM after 24 hrs by flow cytometry. The class given is functional, cell-based. Summed up: (§2)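 HCT-116 cells treated for 24 h at several concentrations. Harvested, fixed in 70% ethanol at -20 °C, RNase treated (1 mg/mL), stained with propidium iodide. DNA content measured by flow cytometry to give phase distribution, including the subG1 population.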
(In general: A flow cytometer gives signals particle by particle.)

Series [3] in a line: Oral bioavailability in CD1 mouse at 15 mg/kg. As to conditions: in vivo. In kind it is ADME, organism-based. An outline of the steps: as §1
The target of series [4] is T1, Histone deacetylase (Homo sapiens) (UniProt Q13547+O15379+Q9UBN7+Q92769+Q9UQL6+Q8WUI4+Q9BY41+Q96DB2+P56524+Q9UKV0+Q969S8). As to conditions: HCT-116, 0.001 to 10 uM.
For series [5], the target named is T2, Protein deacetylase HDAC6 (Homo sapiens, UniProt Q9UBN7).
T2 sequence (Q9UBN7 whole entry): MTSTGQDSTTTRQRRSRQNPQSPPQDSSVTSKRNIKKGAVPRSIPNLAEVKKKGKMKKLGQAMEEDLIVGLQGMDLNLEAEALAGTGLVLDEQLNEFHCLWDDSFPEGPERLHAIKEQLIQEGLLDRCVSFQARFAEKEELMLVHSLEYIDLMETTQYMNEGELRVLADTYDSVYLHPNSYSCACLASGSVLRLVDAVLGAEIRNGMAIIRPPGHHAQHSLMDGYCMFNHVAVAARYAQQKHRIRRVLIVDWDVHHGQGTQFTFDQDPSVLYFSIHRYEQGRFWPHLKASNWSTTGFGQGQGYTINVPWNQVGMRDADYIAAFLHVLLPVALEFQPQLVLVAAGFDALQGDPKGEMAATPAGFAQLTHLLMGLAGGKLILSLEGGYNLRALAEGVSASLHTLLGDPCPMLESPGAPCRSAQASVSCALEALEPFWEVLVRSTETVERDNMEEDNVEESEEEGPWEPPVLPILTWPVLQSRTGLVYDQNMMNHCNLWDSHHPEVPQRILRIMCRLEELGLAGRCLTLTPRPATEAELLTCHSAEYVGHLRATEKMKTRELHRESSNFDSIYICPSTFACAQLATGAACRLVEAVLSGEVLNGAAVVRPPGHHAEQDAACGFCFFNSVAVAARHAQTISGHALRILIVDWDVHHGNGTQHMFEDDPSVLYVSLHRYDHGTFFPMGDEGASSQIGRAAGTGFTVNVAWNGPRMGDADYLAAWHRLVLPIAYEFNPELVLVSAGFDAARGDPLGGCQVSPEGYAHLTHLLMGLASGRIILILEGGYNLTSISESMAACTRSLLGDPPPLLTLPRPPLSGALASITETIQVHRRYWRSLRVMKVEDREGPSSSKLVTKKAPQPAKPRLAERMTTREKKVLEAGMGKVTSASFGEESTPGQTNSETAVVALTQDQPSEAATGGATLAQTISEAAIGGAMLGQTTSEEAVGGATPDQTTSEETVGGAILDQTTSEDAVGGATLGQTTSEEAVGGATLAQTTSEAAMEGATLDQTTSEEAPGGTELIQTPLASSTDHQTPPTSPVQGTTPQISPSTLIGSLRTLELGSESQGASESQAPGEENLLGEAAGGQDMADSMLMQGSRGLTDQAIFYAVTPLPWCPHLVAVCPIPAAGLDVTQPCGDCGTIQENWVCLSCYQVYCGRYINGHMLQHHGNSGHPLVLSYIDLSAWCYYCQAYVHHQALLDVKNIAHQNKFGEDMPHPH
In words: Inhibition of HDAC6 using carboxyfluorescein-labeled peptide as substrate after 17 hrs by fluorescence assay. Summed up: (§3)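 Purified HDAC isoforms incubated with compound and 1 μM carboxyfluorescein-labelled peptide for 17 h at 25 °C. Reaction stopped with HEPES/0.08% SDS. Substrate and product separated electrophoretically and read by fluorescence. Run in duplicate. IC50 from 12-point curves by nonlinear regression.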

In another series the target is Histone deacetylase. The series is described as follows: Inhibition of human HDAC in HeLa cell nuclear extracts using KI-104 Fluor de Lys as substrate by fluorescence assay. The class given is protein assay. Summed up:
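HDAC activity from partially purified HeLa nuclear extracts, using a fluorogenic acetylated histone peptide (Fluor de Lys) as substrate. Replicates n ≥ 2, mean values reported.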

For series [6], the system named is HCT-116. In words: Antiproliferative activity against human HCT116 cells after 72 hrs by CellTiter-Glo luminescent cell viability assay. In kind it is functional, cell-based. As to conditions: HCT-116, 72 h. An outline of the steps: (§4)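 Cells in exponential growth exposed to a range of inhibitor concentrations for 72 h. CellTiter-Glo reagent added, mixed 2 min to lyse cells, luminescence read 10 min later. IC50 derived from the concentration–response. Replicates n ≥ 2, mean shown.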
Background: Cellular ATP, detected with luciferase, serves as a proxy for viable cell number.

Series [7] has as its system HCT-116. The series is described as follows: Antitumor activity against human HCT116 cells xenografted in CD1 nude mouse assessed as reduced tumor volume 150 mg/kg, po administered for 5 days/week for 17 days. The class given is functional. Summed up:
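Female CD-1 nude mice bearing subcutaneous flank HCT-116 tumours (5 × 10⁶ cells injected). Dosing began at about 100 mm³ tumour volume. Given orally at 35–150 mg/kg in water with 5% DMSO and 9.5% encapsin, 5 days/week for 17 days. Tumour volume tracked against vehicle controls. T/C = mean relative tumour volume treated / control.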
A general note: A xenograft is tissue or cells of one species grown in another, often human tumour cells in immunodeficient mice.

Series [8] relates to HCT-116. The series is described as follows: Cell cycle arrest in human HCT116 cells assessed as decrease in S phase cells at 0.3 uM after 24 hrs by flow cytometry. The class given is functional, cell-based. An outline of the steps:
as §2

For another series, the species on record is Mus musculus. In words: Hepatic blood flow in mouse. The class given is ADME, organism-based, Liver.
A further series concerns the target Histone deacetylase 3 (Homo sapiens, UniProt O15379). The series is described as follows: Inhibition of HDAC3 using carboxyfluorescein-labeled peptide as substrate after 17 hrs by fluorescence assay. Summed up:
as §3

A further series deals with K562. The series is described as follows: Antiproliferative activity against human K562 cells after 72 hrs by CellTiter-Glo luminescent cell viability assay. In kind it is functional, cell-based. The note with it: K562, 72 h. Summed up:
as §4

A short description of series [9]: Volume of distribution at steady state in CD1 mouse at 5 mg/kg, iv and 15 mg/kg, po. The class given is ADME, organism-based. As to conditions: in vivo, read-out: Vdss. Summed up:
as §1

Series [10] addresses T1, Histone deacetylase (Homo sapiens). The note with it: HCT-116, 100 uM.
Series [11] deals with HCT-116. In words: Cell cycle arrest in human HCT116 cells assessed as accumulation at G0/G1 phase at 1 to 3 uM after 24 hrs by flow cytometry. The class given is functional, cell-based. The note with it: in the assay text read “G2/M phase” for “G0/G1 phase”. Summed up:
as §2

For a further series, the system named is A549. The series is described as follows: Antiproliferative activity against human A549 cells after 72 hrs by CellTiter-Glo luminescent cell viability assay. The class given is functional, cell-based. The note with it: A549, 72 h. Summed up:
as §4

Series [12] is described as follows: AUC (0 to infinity) in CD1 mouse at 15 mg/kg, po. The class given is ADME, organism-based. Also on record: time infinity, dose 15 mg/kg, route oral. As to conditions: plasma. Summed up:
as §1

Series [13] has as its system HCT-116. The series is described as follows: Cell cycle arrest in human HCT116 cells assessed as accumulation at subG1 phase after 24 hrs by flow cytometry. In kind it is functional, cell-based. Summed up:
as §2

Series [14] in a line: Tmax in mouse. As to conditions: in vivo. In kind it is ADME, organism-based.

pIC50: −log10 of the molar value. Activity calls are given as the source filed them. The rule behind the calls is not given here.

Sequence of Histone deacetylase 3 (O15379 whole entry): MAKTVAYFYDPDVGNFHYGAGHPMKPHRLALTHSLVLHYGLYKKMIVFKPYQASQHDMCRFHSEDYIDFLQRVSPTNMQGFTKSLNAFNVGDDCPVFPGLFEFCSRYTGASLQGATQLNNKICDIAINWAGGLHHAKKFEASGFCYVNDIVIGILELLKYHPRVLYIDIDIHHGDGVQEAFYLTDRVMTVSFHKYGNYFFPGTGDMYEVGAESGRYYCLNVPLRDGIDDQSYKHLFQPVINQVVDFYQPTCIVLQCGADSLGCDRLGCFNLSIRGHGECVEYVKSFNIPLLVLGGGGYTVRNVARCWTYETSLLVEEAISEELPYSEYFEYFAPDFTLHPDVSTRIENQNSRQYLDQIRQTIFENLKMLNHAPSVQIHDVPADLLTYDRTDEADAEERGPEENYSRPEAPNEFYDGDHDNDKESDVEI

In series [1], `O=C(/C=C/c1ccc2c(c1)C(=O)CC1(CCN(Cc3ccccc3)CC1)O2)NO` gave a clearance of 98 mL/min/kg. The result in the series with HCT-116 [2], with HCT-116 [8] and with HCT-116 [11] was Active. This molecule came in with a bioavailability in series [3] of 31.5%. In addition, the inhibition entry in [4] is “tde”. For the same molecule, the pIC50 in series [5] was 7.59; in the series with HCT-116 [6] it was 6.32; on Histone deacetylase 3, 8.03; with K562, 6.40; in the series on A549, 6.11. This molecule yielded an IC50 on Histone deacetylase of 121 nM. Also, in the series with HCT-116 [7], the T/C was determined as 0.3. This molecule had a QH in the series listed under Mus musculus of 90 mL/min/kg. Moreover, in series [9], the Vd was determined as 8.9 L/kg. Besides, the inhibition entry in series [10] is “Active”. For the same molecule, the AUC(0-inf) in series [12] is 800 ng·h/mL. Also, the Activity result in the series on HCT-116 [13] was “Dose-dependent effect”. In series [14], the Tmax is 15 min.
